The species entered for assay [1] is Rattus norvegicus. The assay is described as follows: Compound was tested for oxytocic response in rat. The format is functional.
Assay [2] is filed under the species Rattus norvegicus. The assay is described as follows: Compound was tested for pressor response in rat. The assay is classed as functional. The gist of the method:
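Urethane-anesthetized male Zivic-Miller rats; blood pressure recorded from the cannulated left femoral artery via a linear core transducer. Peptides were injected into the cannulated right jugular vein with an automatic dispensing syringe. An AII dose-response curve was run before and after each analogue, so each animal served as its own control. Dose-response data are given as mean ± SEM, with the number of animals stated.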

Square brackets hold non-standard residues; d marks the D form. Peptide text beside a SMILES is read from it. * marks the point of attachment. αMeF = C[C@](N)(Cc1ccccc1)C(=O)O; Phe(ol) = N[C@H](CO)Cc1ccccc1; X1 = CC(=O)[C@H](Cc1ccccc1)N*

For `CC(=O)N[C@@H](CC(N)=O)C(=O)N[C@@H](CCCN=C(N)N)C(=O)N[C@H](C(=O)N[C@@H](Cc1ccc(O)cc1)C(=O)N[C@H](C(=O)N[C@@H](Cc1c[nH]cn1)C(=O)N1CCC[C@H]1C(=O)N[C@@H](Cc1ccccc1)C(C)=O)C(C)C)C(C)C` (Ac-NRVYVHP-X1), the Activity in the assay listed under Rattus norvegicus [1] came out at 0.4%; in the assay listed under Rattus norvegicus [2], 0.03%.
On the same counts, the results for `COC(=O)[C@H](Cc1ccccc1)NC(=O)[C@@H]1CCCN1C(=O)[C@H](Cc1c[nH]cn1)NC(=O)[C@@H](NC(=O)[C@H](Cc1ccc(O)cc1)NC(=O)[C@@H](NC(=O)[C@H](CCCN=C(N)N)NC(=O)[C@H](CC(N)=O)NC(C)=O)C(C)C)C(C)C` (Ac-NRVYVHPF-OMe) are 20% and 13%.
For the compound `CC(=O)N[C@@H](CC(N)=O)C(=O)N[C@@H](CCCN=C(N)N)C(=O)N[C@H](C(=O)N[C@@H](Cc1ccc(O)cc1)C(=O)N[C@H](C(=O)N[C@@H](Cc1c[nH]cn1)C(=O)N1CCC[C@H]1C(=O)N[C@H](CO)Cc1ccccc1)C(C)C)C(C)C` (Ac-NRVYVHP[Phe(ol)]), the Activity in the assay filed under Rattus norvegicus [1] was found to be 0.09%; in the assay filed under Rattus norvegicus [2], 0.001%.
On the same counts, the results for `COC(=O)[C@](C)(Cc1ccccc1)NC(=O)[C@@H]1CCCN1C(=O)[C@H](Cc1c[nH]cn1)NC(=O)[C@@H](NC(=O)[C@H](Cc1ccc(O)cc1)NC(=O)[C@@H](NC(=O)[C@H](CCCN=C(N)N)NC(=O)[C@H](CC(N)=O)NC(C)=O)C(C)C)C(C)C` (Ac-NRVYVHP[αMeF]-OMe) are 0.002% and 0.001%.
On to H-NRVYVHPF-OH [ANGIOTENSIN AMIDE], for which the Activity in the assay listed under Rattus norvegicus [1] and in the assay listed under Rattus norvegicus [2] was 100% throughout.

The values are drawn from ChEMBL document CHEMBL1123513, “Role of the C-terminal carboxylate in angiotensin II activity: alcohol, ketone, and ester analogues of angiotensin II” (1986).
